Active and inactive are the calls of the source. No cut-off for these calls is given here.
Tests used:
[1] = Antioxidant activity assessed as free radical scavenging activity by lipid peroxidation assay; assay type: functional
Summary of the method: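 Lipid peroxidation system initiated with 400 mM FeCl3 and 200 mM L-ascorbic acid (stock levels as printed). Test compound added at several concentrations; control without compound. Incubated 37 °C, 60 min. Stopped with 0.25 N HCl / 1.5% TCA / 0.375% thiobarbituric acid, boiled 15 min, cooled, centrifuged. Absorbance read at 532 nm; percent inhibition versus control used to derive EC50.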

HL-60 [2] = assay: Cytotoxicity against human HL60 cells after 5 days by MTT assay; assay type: functional; details: HL-60, 120 h
[3] = Cytotoxicity against human PBMC cells after 5 days by MTT assay; assay type: cell-based
Summary of the method: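 Cells seeded at 3 × 10^5 cells/mL in 96-well plates and kept at 37 °C in humidified 5% CO2 with test compound for 5 days. PBMC came from healthy donors. Viability read by MTT; CC50 calculated. Mean ± SD of three independent experiments, Student t-test.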

HL-60 [4] = assay: Induction of apoptosis in human HL60 cells assessed as fragmentation of DNA after 48 hrs by electrophoresis; assay type: functional, cell-based
Summary of the method: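 HL60 cells exposed to test compound alongside untreated control. After 48 h, DNA extracted, run on 0.8% agarose gel with ethidium bromide, and fragmentation pattern imaged.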

HL-60 [5] = assay: Induction of apoptosis in human HL60 cells after 48 hrs using annexin V-propidium iodide staining by FACS analysis; assay type: functional, cell-based
Summary of the method: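 HL60 cells incubated with test compound at a concentration set from its CC50. Stained with FITC-Annexin V and analysed by flow cytometry, with treated-cell fluorescence compared against control cells.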

Compound | EC50 [1] [µM] | CC50 (HL-60 [2]) [µM] | CC50 at 120 h [3] [µM] | Activity (HL-60 [4]) | Activity (HL-60 [5])
COc1ccc2c(c1)OC(c1cccc([N+](=O)[O-])c1)C(c1ccccc1)C2=O (centres undefined) | 130 | > 2500 | > 2500 | Active | –
CCOc1ccc2c(c1)OC(c1cccc([N+](=O)[O-])c1)C(c1ccccc1)C2=O (centres undefined) | 193 | > 2500 | > 2500 | Active | –
CCOc1ccc2c(c1)OC(c1ccc(Cl)cc1)C(c1ccccc1)C2=O (centres undefined) | 578 | 514 | > 2500 | Active | –
COc1ccc2c(c1)OCC(c1ccccc1)C2=O (centres undefined) | 965 | 82.6 | 521 | Active | –
COc1ccc2c(c1)OC(c1ccc(Cl)cc1)C(c1ccccc1)C2=O (centres undefined) | 165 | 2410 | > 2500 | Active | –
COc1ccc2c(c1)OC(c1ccccc1)C(c1ccccc1)C2=O (centres undefined) | 500 | 2330 | > 2500 | Active | –
CCOc1ccc2c(c1)OC(c1ccc([N+](=O)[O-])cc1)C(c1ccccc1)C2=O (centres undefined) | > 2500 | 203 | 1360 | Active | –
O=C1O[C@H]([C@@H](O)CO)C(O)=C1O [ASCORBIC ACID] | 754 | – | – | – | –
COc1ccc2c(c1)OC(c1ccc([N+](=O)[O-])cc1)C(c1ccccc1)C2=O (centres undefined) | > 2500 | 73.2 | 595 | Active | –
CCOc1ccc2c(c1)OC(c1ccccc1)C(c1ccccc1)C2=O (centres undefined) | 877 | > 2500 | > 2500 | Active | –
COc1ccc2cc3[n+](cc2c1OC)CCc1cc2c(cc1-3)OCO2 | – | – | – | – | Active
O=c1[nH]cc(F)c(=O)[nH]1 [FLUOROURACIL] | – | 0.07 | – | – | –

Source: ChEMBL document CHEMBL1165893, “Synthesis, anticancer and antioxidant activities of 7-methoxyisoflavanone and 2,3-diarylchromanones” (Eur J Med Chem, 2010)
